In brackets after ≈: the same amount, converted by molar mass. Activity calls are given as the source filed them. No cut-off for these calls is given here.
What was measured:
[1] = molecular target: T1, Serine/threonine-protein kinase mTOR (Homo sapiens, UniProt P42345); experiment: Inhibition of human mTOR at 10 uM using 4EBP1 as substrate after 120 mins by [gamma-33P]-ATP assay
In short: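 Single-point kinase screen by HotSpot radioisotope filter binding assay; compound at 10 μM with 10 μM ATP, reported as percent inhibition of PI3Kα and mTOR.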

[2] = molecular target: PI3-kinase p110-alpha/p85-alpha (Homo sapiens, UniProt P42336); experiment: Inhibition of human PI3K p110alpha/p85alpha using PIP2 as substrate incubated for 10 mins followed by ATP addition and measured after 30 mins in presence of 10 uM ATP by HTRF assay; format: protein-complex assay
Sequence of PI3-kinase p110-alpha/p85-alpha (P27986 whole entry): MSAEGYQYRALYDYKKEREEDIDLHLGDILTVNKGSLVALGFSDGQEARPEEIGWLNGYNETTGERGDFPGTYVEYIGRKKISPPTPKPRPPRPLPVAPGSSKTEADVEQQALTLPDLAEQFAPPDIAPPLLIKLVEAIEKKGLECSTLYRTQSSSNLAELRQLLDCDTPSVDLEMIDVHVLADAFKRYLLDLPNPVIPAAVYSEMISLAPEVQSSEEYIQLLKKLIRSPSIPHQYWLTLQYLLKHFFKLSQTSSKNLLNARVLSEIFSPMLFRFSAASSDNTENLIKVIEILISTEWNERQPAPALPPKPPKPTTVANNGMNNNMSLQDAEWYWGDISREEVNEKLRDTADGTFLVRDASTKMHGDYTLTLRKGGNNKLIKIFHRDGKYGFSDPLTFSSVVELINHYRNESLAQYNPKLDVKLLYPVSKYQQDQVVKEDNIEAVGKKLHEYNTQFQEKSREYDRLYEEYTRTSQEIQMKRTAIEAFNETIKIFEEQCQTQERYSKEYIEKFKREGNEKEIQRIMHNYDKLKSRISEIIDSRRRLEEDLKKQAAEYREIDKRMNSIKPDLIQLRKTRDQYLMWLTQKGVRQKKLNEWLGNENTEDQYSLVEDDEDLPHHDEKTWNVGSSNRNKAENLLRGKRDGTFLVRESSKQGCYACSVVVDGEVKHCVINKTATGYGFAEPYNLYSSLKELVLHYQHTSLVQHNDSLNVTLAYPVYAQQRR
Sequence of PI3-kinase p110-alpha/p85-alpha (P42336 whole entry): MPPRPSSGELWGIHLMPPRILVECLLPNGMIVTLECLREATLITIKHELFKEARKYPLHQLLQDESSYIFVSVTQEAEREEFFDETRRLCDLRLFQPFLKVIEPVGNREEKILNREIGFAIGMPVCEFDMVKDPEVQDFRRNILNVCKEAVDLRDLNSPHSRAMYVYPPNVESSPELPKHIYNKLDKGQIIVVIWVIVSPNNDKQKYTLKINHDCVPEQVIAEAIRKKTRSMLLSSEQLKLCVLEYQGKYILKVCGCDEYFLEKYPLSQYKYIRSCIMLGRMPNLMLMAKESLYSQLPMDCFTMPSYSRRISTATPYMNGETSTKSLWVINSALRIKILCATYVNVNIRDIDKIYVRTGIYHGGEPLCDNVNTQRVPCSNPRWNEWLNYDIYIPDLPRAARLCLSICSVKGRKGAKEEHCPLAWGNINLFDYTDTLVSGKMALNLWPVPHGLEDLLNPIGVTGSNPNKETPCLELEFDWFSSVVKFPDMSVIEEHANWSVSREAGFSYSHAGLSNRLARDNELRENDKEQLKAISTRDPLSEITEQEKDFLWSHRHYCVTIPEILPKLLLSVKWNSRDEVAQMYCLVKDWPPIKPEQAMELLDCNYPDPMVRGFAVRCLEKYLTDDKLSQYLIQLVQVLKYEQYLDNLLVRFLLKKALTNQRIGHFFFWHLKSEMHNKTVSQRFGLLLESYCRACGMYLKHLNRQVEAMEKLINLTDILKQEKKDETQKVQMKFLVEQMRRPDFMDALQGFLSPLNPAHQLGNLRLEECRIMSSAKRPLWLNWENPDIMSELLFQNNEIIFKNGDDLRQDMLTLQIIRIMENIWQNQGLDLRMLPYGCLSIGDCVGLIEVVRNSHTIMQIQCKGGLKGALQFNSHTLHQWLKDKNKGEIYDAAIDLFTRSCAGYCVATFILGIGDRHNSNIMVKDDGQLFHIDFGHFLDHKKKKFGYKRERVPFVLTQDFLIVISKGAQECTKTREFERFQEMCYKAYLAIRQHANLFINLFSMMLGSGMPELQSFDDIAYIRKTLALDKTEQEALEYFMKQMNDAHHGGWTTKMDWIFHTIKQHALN

[3] = molecular target: T1, Serine/threonine-protein kinase mTOR; experiment: Inhibition of human mTOR using 4EBP1 as substrate after 120 mins by [gamma-33P]-ATP assay
[4] = Kinetic aqueous solubility of compound in 2% DMSO/Phosphate buffer saline incubated for 90 mins under shaking condition by; format: physicochemical; conditions: 2% DMSO/phosphate buffered saline, read-out: Kinetic_solubility
In short: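 Maximum kinetic aqueous solubility measured in 2% DMSO/phosphate-buffered saline, pH 7.4.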

[5] = molecular target: PI3-kinase p110-alpha/p85-alpha (Homo sapiens) (UniProt P27986+P42336); experiment: Inhibition of human PI3K p110alpha/p85alpha at 10 uM using PIP2 as substrate incubated for 10 mins followed by ATP addition and measured after 30 mins in presence of 10 uM ATP by HTRF assay; format: protein-complex assay
[6] = Half life in CD1 mouse liver microsomes at 1 uM incubated for 60 mins under shaking condition by LC-MS/MS analysis; format: ADME, Microsome
In short: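 Metabolic stability in mouse liver microsomes with test compound at 1 μM; result expressed as t1/2 (min).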

[7] = Cytotoxicity against human primary fibroblasts assessed as cell viability at 10 uM after 48 hrs by celltiter-glo 2D luminescent assay relative to control; format: cell-based, Fibroblast; conditions: read-out: Activity
In short: (§1)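 2D CellTiter-Glo luminescent viability screen, single 10 μM compound concentration, in MDA-MB-468, MDA-MB-231 and MCF7 breast cancer cells and in normal human dermal fibroblasts; output reported as percent of viable cells.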

[8] = system: MDA-MB-468; experiment: Antiproliferative activity against human MDA-MB-468 cells assessed as cell viability at 10 uM after 48 hrs by celltiter-glo 2D luminescent assay relative to control; format: functional; conditions: read-out: Activity; in short: as §1
[9] = system: MCF7; experiment: Antiproliferative activity against human MCF7 cells assessed as reduction in cell viability after 48 hrs by celltiter-glo 3D luminescent assay; format: functional, cell-based; conditions: MCF7, 48 h
In short: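 MCF7 cells grown in 3D culture, viability read by CellTiter-Glo 3D luminescence; dose–response curves run up to 15 μM to derive IC50.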

[10] = system: MCF7; experiment: Antiproliferative activity against human MCF7 cells assessed as cell viability at 10 uM after 48 hrs by celltiter-glo 2D luminescent assay relative to control; format: functional; conditions: read-out: Activity; in short: as §1
[11] = system: MCF7; experiment: Inhibition of PI3K in human MCF7 cells assessed as reduction in AKT phosphorylation at 473 residue after 4 hrs by Western blot analysis; format: cell-based; conditions: dose nM 62.5-125, time 4.0 hrs
In short: (§2)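 MCF7 cells treated for 4 h at 62.5 and 125 nM; lysates probed by Western blot for phospho-AKT(473), phospho-4EBP and phospho-P70S6.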

[12] = molecular target: T1, Serine/threonine-protein kinase mTOR; experiment: Inhibition of mTOR in human MCF7 cells assessed as reduction in phosphorylated 4EBP level after 4 hrs by Western blot analysis; format: cell-based; conditions: dose nM 62.5-125, time 4.0 hrs; in short: as §2
[13] = system: MDA-MB-231; experiment: Antiproliferative activity against human MDA-MB-231 cells assessed as cell viability at 10 uM after 48 hrs by celltiter-glo 2D luminescent assay relative to control; format: functional; conditions: read-out: Activity; in short: as §1
[14] = molecular target: T1, Serine/threonine-protein kinase mTOR; experiment: Inhibition of mTOR in human MCF7 cells assessed as reduction in phosphorylated P70S6K level after 4 hrs by Western blot analysis; format: cell-based; conditions: dose nM 62.5-125, time 4.0 hrs; in short: as §2

Row | SMILES | inhibition [1] | IC50 [2] | IC50 [3] | solubility kinetic at 1.5 h [4] | inhibition [5] | half-life at 1 µM [6] | viability at 48 h, 10 µM [7] | viability at 10 µM [8] | IC50 [9] | viability at 10 µM [10] | inhibition [11] | inhibition [12] | viability at 10 µM [13] | inhibition [14]
1 | O=S(=O)(Nc1nccs1)c1ccc(Nc2nc(N3CCOCC3)c3ccccc3n2)cc1 | Active | 6.9 µM | 11.4 µM | 42.6 µM (≈ 20 µg/mL) | Active | 52 min |  |  |  |  |  |  |  | 
2 | CC(=O)Nc1ccc(NC(=O)Nc2ccc(-c3nc(N4CCOCC4)c4ccccc4n3)cc2)cc1 | Active | 0.0007 µM |  | < 2 µM | Active | > 60 min | 71% | 50% | 0.2 µM | 29% | Dose-dependent effect | Dose-dependent effect | 69% | Dose-dependent effect

Reference: ChEMBL document CHEMBL4725466, “Discovery and SAR of Novel Disubstituted Quinazolines as Dual PI3Kalpha/mTOR Inhibitors Targeting Breast Cancer” (ACS Med Chem Lett, 2020)
